Runt-SMMHC FRET = inhibitors of human RUNX1 Runt domain binding to CBFb-SMMHC; Q01196+Q13951; inhibition, % at 20 µM; hit rate 0.74% among 220,000; Cerulean-Runt/Venus-CBFb-SMMHC FRET ratio 530/480, 1 h;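 active means mean inhibition across duplicate retests at 20 µM reaching about 50%, limit read from the data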;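 further: 0% = DMSO wells and 100% = wells with excess untagged CBFb-SMMHC; inhibitors lower the FRET ratio by blocking Runt binding to CBFb-SMMHC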
Target sequence (Q01196 whole entry, looked up, the tested form may be a part): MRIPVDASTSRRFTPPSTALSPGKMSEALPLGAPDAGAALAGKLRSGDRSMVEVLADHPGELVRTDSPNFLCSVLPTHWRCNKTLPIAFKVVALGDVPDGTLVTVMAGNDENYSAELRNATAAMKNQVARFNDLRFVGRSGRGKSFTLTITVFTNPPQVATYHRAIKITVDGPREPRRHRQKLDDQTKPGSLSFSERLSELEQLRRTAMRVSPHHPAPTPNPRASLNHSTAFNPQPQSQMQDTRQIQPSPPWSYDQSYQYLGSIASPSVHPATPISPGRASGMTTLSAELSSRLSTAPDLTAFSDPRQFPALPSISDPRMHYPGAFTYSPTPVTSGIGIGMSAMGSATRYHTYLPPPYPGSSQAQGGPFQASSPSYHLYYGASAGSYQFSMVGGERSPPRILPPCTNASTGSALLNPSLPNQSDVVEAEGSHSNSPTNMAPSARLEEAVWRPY
Target sequence (Q13951 whole entry, looked up, the tested form may be a part): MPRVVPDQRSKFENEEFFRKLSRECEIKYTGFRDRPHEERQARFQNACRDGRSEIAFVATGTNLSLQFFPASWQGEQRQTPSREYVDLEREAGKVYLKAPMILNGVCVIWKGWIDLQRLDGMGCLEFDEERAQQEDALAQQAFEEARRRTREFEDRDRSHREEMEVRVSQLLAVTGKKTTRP
Rce1 inhib = yeast Ras-converting enzyme inhibition | Q03530 | yeast membranes, quenched prenylated peptide cleavage fluorescence | calls only | hit rate 0.27% among 290,000 | AID 2563;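 active means fall in fluorescence gain of 50% or more versus controls, with final raw signal at or below 3038400; inconclusive means same 50% fall but final raw signal above 3038400; inactive means fall in fluorescence gain under 50%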;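 further: plate controls were neutral control wells for no effect and wells lacking membranes for full effect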
Runt-CBFb FRET = Runt domain-CBFb interaction inhibition | inhibition, % at 20 µM | AID 1496 | hit rate 0.46% among 220,000 | Cerulean-Runt/Venus-CBFb FRET ratio 530/480, 1 h;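 active means inhibition over about 50% at 20 µM in the single-dose screen, limit read from the data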;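 further: 0% = DMSO wells and 100% = excess unlabeled CBFb competitor control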
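Buffer or medium: Tris pH 7.5 buffer with BSA. Assay system: Cerulean-labeled Runt domain protein. Amount: each fluorescent fusion protein 100 nM. Read-out basis: loss of energy transfer signal. Incubation: 1 h compound exposure, room temperature. Probe or stimulus: Venus-CBFb binding partner, 100 nM. Detection: FRET, excitation 422 nm, emission at 530 and 480 nm.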
RanGTP-Impb inh = inhibitors of RanGTP-importin-beta interaction, primary screen, biochemical, FRET, CFP-Ran, YFP-importin-beta, homogeneous; cell-free CFP-Ran/YFP-importin-beta FRET ratio; inhibition, % (test concentration not listed); hit rate 1.1% among 300,000; AID 2216;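 active means more than half of the replicate wells show a fall in the fluorescence ratio signal beyond about 16%, limit read from the data, passing the limit was not always enough; inconclusive means exactly half of the replicate wells pass the set limit; inactive means fewer than half of replicates pass the limit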;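 further: 0% = DMSO wells and 100% = Ran loaded with GDP instead of GTP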
Platelet DG rel = platelet dense granule release activity | human platelet-rich plasma, SFLLRN dense granule ATP release, luminescence | inhibition, %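 (compounds screened at 7.5 µM in platelet-rich plasma)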 | hit rate 0.22% among 300,000 | AID 1663;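 active means mean replicate score, as percent of positive control, at or above 50; inconclusive means mean below 50 but at least one replicate at or above 50; inactive means mean and every replicate below 50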
Numbers without * were called inactive; i = inactive; ? = inconclusive; . = not tested or not shown; + = active, no number. Shown are actives, neighbours in structure and some others; about 1.8% of the full set was active somewhere.

SMILES	Runt-SMMHC FRET	Rce1 inhib	Runt-CBFb FRET	RanGTP-Impb inh	Platelet DG rel
CCn1c(SCC(=O)NCc2ccco2)nnc1-c1ccncc1	0	i	-1	7	0
COc1ccccc1-c1coc2c(CN3CCN(C)CC3)c(O)ccc2c1=O	3	+	2	3	3
CCN(CCO)c1cc(Cl)nc(SC)n1	-5	i	-1	69*	7
CCN(Cc1ccccc1)S(=O)(=O)c1ccc(C(=O)N(CCCN(C)C)c2nc3cc(C)cc(C)c3s2)cc1	.	+	.	?	4
O=c1c(-c2ccccc2)coc2c(CN3CCCC3)c(O)ccc12	-2	+	-2	3	23
COC(=O)C1(C(F)(F)F)N=C2Sc3ccccc3N2C(N2CCOCC2)=N1 (stereo not given)	1	i	1	-2	105*
N/C(=N\OC(=O)c1ccc(Cl)cc1)c1ccccn1	3	i	-1	-3	52*
Cc1nn2c3c(cnc2c1-c1ccc(Cl)cc1)C(=O)CC(c1ccco1)C3 (stereo not given)	-186	i	-101	19*	-4
COc1ccccc1C(=O)N/N=C/c1cnc2ccccc2n1	1	i	-1	-3	-7
CCc1cc(=O)oc2c3c(cc(OCC(=O)NCCCn4ccnc4)c12)OC(C)(C)CC3	.	.	.	4	-1
Nc1ncnc2c1ncn2[C@@H]1O[C@H](COP(=O)(O)O)[C@@H](O)[C@H]1O	.	i	.	2	83*
CN1CCc2c(sc3c2C(=O)NC(c2ccc(-c4cccc(Cl)c4)o2)N3)C1 (stereo not given)	85*	i	115*	103*	10
O=C/C(=C\Nc1ccc(S(=O)(=O)CCO)cc1)c1nc2cc(Cl)ccc2o1	-6	i	-4	22*	-3
O=C(Nc1ccc2nc(-c3ccco3)c(-c3ccco3)nc2c1)NC1CC1	-67	i	-17	62*	-4
CCSc1cc(C)nc2c(-c3ccccc3)c(C)nn12	-2	i	-2	0	3
CCn1c(SCC(=O)NCC2CCCO2)nnc1-c1ccc(Cl)cc1 (stereo not given)	-2	i	-1	26*	1
NC(=O)c1cccc2c3c([nH]c12)CCCC3	4	i	1	85*	-28
Cc1ccc(S(=O)(=O)N(CC(=O)Nc2cccnc2)c2ccccc2C)cc1	.	.	.	2	-7
S=c1[nH]nc(-c2ccc(Br)cc2)n1-c1ccc(Br)cc1	.	i	.	-1	10
CC12CC(NC(=O)N1c1cccc(C(=O)NCc3ccccn3)c1)c1ccccc1O2 (stereo not given)	.	i	.	0	8
COc1cc(C(=O)NCCNc2nc3c(C)c(C)ccc3cc2C#N)cc(OC)c1OC	.	i	.	2	0
N#Cc1c(N)n(CCNC(=O)c2ccccc2)c2nc3ccccc3nc12	76*	i	111*	58*	2
N#Cc1c(N)n(CCNC(=O)c2cccs2)c2nc3ccccc3nc12	58*	i	105*	64*	-1
COc1ccccc1C1C2=C(CCCC2=O)N(CC(=O)O)C2=C1C(=O)CCC2	.	i	.	118*	0
Cc1ccnc(N2CCC(C(=O)NNC(=O)c3ccccc3C)CC2)n1	1	i	0	6	-6
SMILES	Runt-SMMHC FRET	Rce1 inhib	Runt-CBFb FRET	RanGTP-Impb inh	Platelet DG rel
O=C(CCNC(=O)C1CCN(S(=O)(=O)c2ccccc2)CC1)NCc1ccncc1	.	i	.	2	8
CCOc1cc(/C=C(\C#N)C(=O)Nc2cccc(C(=O)O)c2)ccc1OCc1ccccc1Cl	.	.	.	78*	-3
CC(=O)Oc1ccc(-c2cc3c(OC(C)=O)cc(OC(C)=O)cc3oc2=O)cc1	.	i	.	123*	58*
Fc1ccccc1NC(=S)NCCc1cccc(Cl)c1	.	i	.	.	.
Cc1ccc(C(=O)NNC(=O)Cc2nc3nc(C)cc(C)n3n2)cc1	.	i	.	1	8
Cc1cccc(NC(=S)N2CCCCC2c2cccnc2)c1C (stereo not given)	-1	i	1	3	0
C=CCn1c(COc2cccc(C)c2)nnc1SCC(=O)c1c[nH]c2c(CC)cccc12	2	i	3	4	-7
O=C(CSc1nnc2ncccn12)Nc1cccc2ccccc12	.	i	.	1	0
O=c1oc2ccccc2c2c1SC(C(F)(F)F)C2 (stereo not given)	-2	i	1	-2	2
C=CCOc1cccc(C(=O)N2CCCC(CNS(=O)(=O)c3cccs3)C2)c1 (stereo not given)	0	i	-2	5	1
COc1ccc(-c2cc(-c3ccc(O)cc3)nc(N)c2C#N)cc1	.	i	.	-1	-4
COc1ccc(C2NC(c3ccc(OC)cc3OC)C(C)C(=O)C2C)c(OC)c1 (stereo not given)	0	i	-2	116*	-1
Cc1ccc(C(=O)/C=C/c2cn(CN3CCN(C)CC3)c3ccccc23)cc1	-1	i	10	72*	1
Cc1cc(-c2nn(-c3ccccc3)cc2/C=C2\SC(N)=NC2=O)ccc1OC(C)C	-40	i	0	-2	11
CCN(C(=O)CSc1nc2ccccc2c(=O)n1Cc1ccc(C)cc1)C1CCS(=O)(=O)C1 (stereo not given)	.	i	.	-2	5
CN1Cc2sc(NC(=S)NC(=O)c3ccccc3)c(C#N)c2CC1(C)C	67*	.	14	145*	-1
N#C/C(=C\c1ccccc1)C(=O)Nc1ccccn1	.	i	.	49*	8
Nc1c(C(=O)NCc2ccccc2)sc2nc(N3CCOCC3)c3c(c12)CCCC3	23	+	7	1	1
Clc1cccc(CN2CCc3c([nH]c4ccccc34)C2)c1Cl	.	+	.	3	3
CC1CCN(C(=O)CSc2nc3ccccc3s2)CC1	2	i	3	28*	-4
CCn1c(SCC(=O)NCC2CCCO2)nnc1-c1c[nH]c2ccccc12 (stereo not given)	-3	i	4	5	0
O=C(NC1CCC(NC(=O)C(F)(F)C(F)F)CC1)C(F)(F)C(F)F (stereo not given)	-5	i	-1	-2	8
Cc1nc2scc(C)n2c(=O)c1S(=O)(=O)N1CCN(c2ccccc2)CC1	.	i	.	-3	-8
CCc1nc2ccc(C(=O)N3CCN(c4ccccc4)CC3)cc2nc1CC	.	i	.	5	-14
O=S(=O)(Nc1nc2ccccc2nc1N1CCN(c2ccccn2)CC1)c1ccc(Cl)cc1	104*	.	34	.	.
Cc1ccccc1-n1c(=O)cc(N2CCCCCC2)[nH]c1=O	0	i	.	145*	-8
CCc1ccc(NC(=O)COC(=O)c2ccc(Cl)c(S(=O)(=O)N3CCCCCC3)c2)cc1	1	i	1	0	-5
COc1ccc2oc3ccccc3c(=O)c2c1	-3	i	0	-1	-1
